Test results reported in ChEMBL document CHEMBL1795253, “Synthesis and biological evaluation in U87MG glioma cells of (ethynylthiophene)sulfonamido-based hydroxamates as matrix metalloproteinase inhibitors” (Eur J Med Chem, 2011).

Legend:
[1] = target: T1, Matrix metalloproteinase-25 (Homo sapiens, UniProt Q9NPA2); assay: Inhibition of human MMP25 by fluorometric assay
T1 sequence (Q9NPA2 whole entry): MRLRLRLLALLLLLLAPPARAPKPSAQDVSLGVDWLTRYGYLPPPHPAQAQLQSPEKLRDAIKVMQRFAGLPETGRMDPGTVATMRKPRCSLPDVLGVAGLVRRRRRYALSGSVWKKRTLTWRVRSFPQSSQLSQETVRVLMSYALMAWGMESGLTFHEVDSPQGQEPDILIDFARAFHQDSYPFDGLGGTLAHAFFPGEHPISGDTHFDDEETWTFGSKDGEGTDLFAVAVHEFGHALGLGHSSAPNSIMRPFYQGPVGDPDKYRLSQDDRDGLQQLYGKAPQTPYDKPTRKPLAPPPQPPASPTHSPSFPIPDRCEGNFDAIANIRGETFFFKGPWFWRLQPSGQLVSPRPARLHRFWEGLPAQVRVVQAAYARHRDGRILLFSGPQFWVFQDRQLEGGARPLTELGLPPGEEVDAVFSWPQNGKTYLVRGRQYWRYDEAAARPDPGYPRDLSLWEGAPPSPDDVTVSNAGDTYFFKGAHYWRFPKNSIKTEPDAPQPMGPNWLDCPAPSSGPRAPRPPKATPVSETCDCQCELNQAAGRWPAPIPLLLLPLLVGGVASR
Procedure, shortened: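 E. coli-expressed, refolded MMP-25 catalytic domain added to MOCAcPLGLA2pr(Dnp)AR-NH2 plus varying inhibitor in HEPES pH 7.5 with 5 mM CaCl2, 0.01% Brij-35, 5% DMSO, 25 °C. Initial rates from fluorescence (ex 328/em 393 nm), read every 4 s over 10 min.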

Stromelysin-1 = Stromelysin-1 (Homo sapiens, UniProt P08254); assay: Inhibition of human MMP3 by fluorometric assay
[2] = target: Matrix metalloproteinase-9 (Homo sapiens, UniProt P14780); assay: Inhibition of human MMP9 by fluorometric assay
[3] = target: Matrix metalloproteinase-14 (Homo sapiens, UniProt P50281); assay: Inhibition of human MMP14 by fluorometric assay
Procedure, shortened: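 Pro-enzymes activated with APMA (2 mM 2 h, MMP-1; 2 mM 1 h, MMP-2/-8; 1 mM 1 h, MMP-9; all 37 °C) or trypsin then soybean trypsin inhibitor (MMP-3). MMP-14 was catalytic domain. Enzyme (MMP-1 2.0, MMP-2 0.5, MMP-3 5.0, MMP-8 1.5, MMP-9 1.3, MMP-14 1.0 nM) with inhibitor at 7 concentrations, 2 h, 25 °C, in Tris pH 7.5, 1% DMSO.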

[4] = target: 72 kDa type IV collagenase (Homo sapiens, UniProt P08253); assay: Inhibition of human MMP2 by fluorometric assay
[5] = Antiinvasive activity against human U87MG cells at 5 nM after 24 hrs by Matrigel basement membrane transwell assay; type: functional, U-87MG ATCC
Procedure, shortened: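 U87MG cells (maintained in RPMI, 10% FBS, 37 °C, 5% CO2) suspended serum-free, 60,000 per upper transwell (8.0 μm filters coated with Matrigel 0.32 mg/mL), with inhibitor 5 nM, DMSO vehicle ≤1%. Lower chamber RPMI with 10% FBS. Invasion 24 h at 37 °C. Lower-surface cells fixed with p-formaldehyde, crystal violet-stained, counted in 5 fields. Inhibition versus untreated control. Duplicate, ≥3 experiments, mean ± S.E.M.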

[6] = Cytotoxicity against human U87MG cells assessed as dead cells at 5 nM after 24 hrs by trypan blue exclusion assay; type: functional, U-87MG ATCC
Procedure, shortened: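 U87MG human glioblastoma cells (RPMI, 10% FBS, 2 mM L-glutamine, penicillin/streptomycin, 1% non-essential amino acids, 37 °C, 5% CO2) seeded at 30,000 cells/cm2 in serum-free medium with 5 nM compound, DMSO vehicle ≤1% final, for 24 h. Cells lightly trypsinized, pelleted 800 x g 5 min, stained with 0.4% Trypan Blue in 0.9% NaCl, counted by haemocytometer; mean ± S.E.M., ≥3 experiments in duplicate.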

Neutrophil collagenase = Neutrophil collagenase (Homo sapiens, UniProt P22894); assay: Inhibition of human MMP8 by fluorometric assay
Interstitial collagenase = target: T2, Interstitial collagenase (Homo sapiens, UniProt P03956); assay: Inhibition of human MMP1 by fluorometric assay
T2 sequence (P03956 whole entry): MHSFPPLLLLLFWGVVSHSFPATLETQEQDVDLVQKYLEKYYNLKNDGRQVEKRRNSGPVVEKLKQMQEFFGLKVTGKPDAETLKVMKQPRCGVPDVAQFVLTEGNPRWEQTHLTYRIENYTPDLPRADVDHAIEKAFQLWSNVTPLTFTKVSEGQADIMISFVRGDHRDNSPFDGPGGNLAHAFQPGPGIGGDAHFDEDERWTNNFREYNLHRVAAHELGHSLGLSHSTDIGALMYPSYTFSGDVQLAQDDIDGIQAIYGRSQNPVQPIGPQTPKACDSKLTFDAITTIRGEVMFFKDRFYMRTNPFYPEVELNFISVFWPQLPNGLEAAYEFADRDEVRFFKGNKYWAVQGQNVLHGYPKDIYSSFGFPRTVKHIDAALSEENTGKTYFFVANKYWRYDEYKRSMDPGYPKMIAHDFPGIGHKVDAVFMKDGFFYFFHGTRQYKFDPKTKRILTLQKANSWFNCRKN

U-87MG ATCC = assay: (§1) Antiinvasive activity against human U87MG cells after 24 hrs by Matrigel basement membrane transwell assay; type: functional, cell-based
Procedure, shortened: (§2)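 Transwell filters (8.0 μm pores) coated with Matrigel (0.32 mg/mL) overnight at room temperature. U87MG cells in serum-free medium (60,000/400 μL) with inhibitor (1, 5, 25, 125 nM; DMSO ≤1%) in upper chamber; RPMI + 10% FBS below. 37 °C, 24 h.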

[7] = as §1; type: functional, cell-based; conditions: u-87mg atcc; procedure, shortened: as §2

Chain of Neutrophil collagenase (P22894 whole entry): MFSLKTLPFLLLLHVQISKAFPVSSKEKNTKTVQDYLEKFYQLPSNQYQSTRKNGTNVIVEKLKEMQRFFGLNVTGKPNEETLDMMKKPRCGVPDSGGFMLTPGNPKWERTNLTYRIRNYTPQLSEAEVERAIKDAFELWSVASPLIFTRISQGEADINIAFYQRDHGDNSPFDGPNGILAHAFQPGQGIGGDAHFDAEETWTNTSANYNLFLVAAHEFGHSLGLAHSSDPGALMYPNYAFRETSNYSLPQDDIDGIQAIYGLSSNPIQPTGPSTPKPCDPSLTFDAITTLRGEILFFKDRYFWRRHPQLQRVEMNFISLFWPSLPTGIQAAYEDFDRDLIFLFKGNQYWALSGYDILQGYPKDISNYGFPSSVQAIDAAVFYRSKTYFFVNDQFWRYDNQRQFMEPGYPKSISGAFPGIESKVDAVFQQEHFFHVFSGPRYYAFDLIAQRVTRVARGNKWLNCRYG
Chain of Stromelysin-1 (P08254 whole entry): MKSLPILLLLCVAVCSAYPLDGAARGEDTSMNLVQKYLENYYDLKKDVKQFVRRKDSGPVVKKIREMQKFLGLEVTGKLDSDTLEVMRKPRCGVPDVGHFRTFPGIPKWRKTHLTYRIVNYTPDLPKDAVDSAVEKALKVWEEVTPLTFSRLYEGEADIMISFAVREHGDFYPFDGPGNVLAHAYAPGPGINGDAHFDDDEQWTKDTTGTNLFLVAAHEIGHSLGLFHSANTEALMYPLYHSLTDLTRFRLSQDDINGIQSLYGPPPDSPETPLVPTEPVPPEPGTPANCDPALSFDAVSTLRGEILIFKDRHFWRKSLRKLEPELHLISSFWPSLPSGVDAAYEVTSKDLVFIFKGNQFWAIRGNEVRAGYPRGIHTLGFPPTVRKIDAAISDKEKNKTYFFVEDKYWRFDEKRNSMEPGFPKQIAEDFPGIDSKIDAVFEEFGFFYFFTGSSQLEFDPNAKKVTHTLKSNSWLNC
Chain of Matrix metalloproteinase-9 (P14780 whole entry): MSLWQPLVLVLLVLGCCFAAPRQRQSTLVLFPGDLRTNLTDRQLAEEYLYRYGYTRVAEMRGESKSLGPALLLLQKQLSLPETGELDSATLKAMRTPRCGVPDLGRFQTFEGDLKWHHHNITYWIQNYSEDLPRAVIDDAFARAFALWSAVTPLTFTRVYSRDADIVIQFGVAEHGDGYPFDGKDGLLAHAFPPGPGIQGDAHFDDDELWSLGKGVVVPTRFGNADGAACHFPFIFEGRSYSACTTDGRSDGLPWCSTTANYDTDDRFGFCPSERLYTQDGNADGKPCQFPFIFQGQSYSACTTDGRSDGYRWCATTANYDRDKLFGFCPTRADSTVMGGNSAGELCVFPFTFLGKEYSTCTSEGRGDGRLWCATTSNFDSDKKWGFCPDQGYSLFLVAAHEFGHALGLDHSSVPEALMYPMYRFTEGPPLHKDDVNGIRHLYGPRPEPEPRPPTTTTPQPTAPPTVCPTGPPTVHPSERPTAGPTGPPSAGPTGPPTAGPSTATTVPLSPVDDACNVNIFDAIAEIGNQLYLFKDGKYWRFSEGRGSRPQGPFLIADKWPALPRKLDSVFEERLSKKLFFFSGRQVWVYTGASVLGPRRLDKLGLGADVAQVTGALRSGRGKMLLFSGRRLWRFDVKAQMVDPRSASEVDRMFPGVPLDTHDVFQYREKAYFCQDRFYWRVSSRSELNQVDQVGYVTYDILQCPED
Chain of 72 kDa type IV collagenase (P08253 whole entry): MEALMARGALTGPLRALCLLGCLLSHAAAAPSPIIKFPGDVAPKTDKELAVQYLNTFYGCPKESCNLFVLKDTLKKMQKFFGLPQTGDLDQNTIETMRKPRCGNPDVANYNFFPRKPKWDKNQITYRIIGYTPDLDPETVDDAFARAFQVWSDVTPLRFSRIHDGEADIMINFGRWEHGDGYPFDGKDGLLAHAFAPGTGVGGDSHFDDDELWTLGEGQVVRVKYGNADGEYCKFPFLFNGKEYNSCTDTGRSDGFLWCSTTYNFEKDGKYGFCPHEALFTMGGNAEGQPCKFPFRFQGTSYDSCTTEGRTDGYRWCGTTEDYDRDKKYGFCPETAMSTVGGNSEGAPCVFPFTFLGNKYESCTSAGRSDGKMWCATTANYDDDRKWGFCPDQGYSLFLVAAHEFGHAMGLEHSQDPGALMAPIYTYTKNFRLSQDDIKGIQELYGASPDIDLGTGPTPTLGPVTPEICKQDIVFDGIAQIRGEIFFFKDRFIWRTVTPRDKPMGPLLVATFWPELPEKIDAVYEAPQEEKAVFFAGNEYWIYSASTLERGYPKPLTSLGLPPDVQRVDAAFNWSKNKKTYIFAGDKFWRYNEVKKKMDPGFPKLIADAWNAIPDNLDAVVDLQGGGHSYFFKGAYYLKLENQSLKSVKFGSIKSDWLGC

| SMILES | IC50 [1] | IC50 (Stromelysin-1) | IC50 [2] | IC50 [3] | IC50 [4] | Activity [5] | Activity [6] | IC50 (Neutrophil collagenase) | IC50 (Interstitial collagenase) | Activity (U-87MG ATCC) | IC50 [7] |
| --- | --- | --- | --- | --- | --- | --- | --- | --- | --- | --- | --- |
| CCCCc1ccc(C#Cc2ccc(S(=O)(=O)N[C@H](Cc3csc4ccccc34)C(=O)NO)s2)cc1 | 0.22 µM | 0.32 µM | 0.65 µM | 23 µM | 0.017 µM | 34% | 14.4% | 1.7 µM | 56 µM |  |  |
| CCCCc1ccc(C#Cc2ccc(S(=O)(=O)N3Cc4ccccc4C[C@@H]3C(=O)NO)s2)cc1 | 0.0034 µM | 0.011 µM | 0.0043 µM | 0.112 µM | 0.0013 µM | 35.9% | 13.6% | 0.03 µM | 6.7 µM |  |  |
| CCCCc1ccc(C#Cc2ccc(S(=O)(=O)N[C@H](Cc3ccc(OCc4ccccc4)cc3)C(=O)NO)s2)cc1 | 0.038 µM | 0.18 µM | 0.063 µM | 2.1 µM | 0.0023 µM | 42.6% | 12.3% | 0.49 µM | 4.8 µM | Dose-dependent effect | 0.012 µM |
| CCCCc1ccc(C#Cc2ccc(S(=O)(=O)N3CSC[C@H]3C(=O)NO)s2)cc1 | 0.17 µM | 0.038 µM | 0.021 µM | 1.6 µM | 0.0025 µM | 16% | 17.8% | 0.5 µM | 21 µM |  |  |
| COc1ccc(S(=O)(=O)N(Cc2cccnc2)[C@@H](C(=O)NO)C(C)C)cc1.Cl [CGS-27023A] | 0.0015 µM |  |  |  |  | 28.3% | 10.8% |  |  |  |  |
| CCCCc1ccc(C#Cc2ccc(S(=O)(=O)NCC(=O)NO)s2)cc1 | 0.034 µM | 0.046 µM | 0.079 µM | 0.7 µM | 0.0015 µM | 39.5% | 11.5% | 0.2 µM | 13 µM |  |  |
| CCCCc1ccc(C#Cc2ccc(S(=O)(=O)N[C@H](Cc3c[nH]c4ccccc34)C(=O)NO)s2)cc1 | 0.076 µM | 0.093 µM | 0.077 µM | 1.7 µM |  | 48.4% | 6.8% | 0.28 µM | 2.3 µM |  |  |
| CCCCc1ccc(C#Cc2ccc(S(=O)(=O)N[C@H](Cc3ccc(C(=O)c4ccccc4)cc3)C(=O)NO)s2)cc1 | 0.34 µM | 0.084 µM | 0.05 µM | 6.6 µM | 0.004 µM | 27.5% | 9.38% | 0.44 µM | 37 µM |  |  |
